Measured values as given in ChEMBL document CHEMBL4325899, “Synthesis and photocytotoxic activity of [1,2,3]triazolo[4,5-h][1,6]naphthyridines and [1,3]oxazolo[5,4-h][1,6]naphthyridines” (Eur J Med Chem, 2019).

Tested on: not listed separately
Experiment: Solubility of the compound in DMSO
Type: physicochemical
Conditions: not given

Row | Structure (SMILES) | solubility
1 | COc1ccc(-c2nc3c(nc(C)c4ccc(C)nc43)o2)cc1 | Soluble
2 | Cc1nc2c(nnn2-c2ccccc2)c2[nH]c(=O)ccc12 | Soluble
3 | Cc1nc2oc(-c3ccccc3)nc2c2nc(-c3ccccc3)ccc12 | Insoluble
4 | Cc1ccc2c(C)nc3oc(-c4ccccc4)nc3c2n1 | Soluble
5 | COc1cc(-n2nnc3c4[nH]c(=O)ccc4c(C)nc32)cc(OC)c1OC | Insoluble
6 | COc1ccc(-c2ccc3c(C)nc4oc(-c5cc(OC)c(OC)c(OC)c5)nc4c3n2)cc1 | Insoluble
7 | COc1ccccc1-c1ccc2c(C)nc3c(nnn3-c3ccccc3)c2n1 | Insoluble
8 | COc1cc(-c2nc3c(nc(C)c4ccc(C)nc43)o2)cc(OC)c1OC | Soluble
9 | COc1ccc(-n2nnc3c4nc(-c5ccccc5OC)ccc4c(C)nc32)cc1 | Soluble
10 | COc1ccccc1-c1ccc2c(C)nc3c(nnn3-c3cc(OC)c(OC)c(OC)c3)c2n1 | Soluble
11 | COc1ccc(-c2nc3c(nc(C)c4ccc(=O)[nH]c43)o2)cc1 | Insoluble
12 | COc1ccc(-c2ccc3c(C)nc4c(nnn4-c4cc(OC)c(OC)c(OC)c4)c3n2)cc1 | Insoluble

Tested on: not listed separately
Experiment: Selectivity index, ratio of EC50 for human MCF10A cells under UV irradiation at 1.5 J/cm2 to EC50 for human MCF7 cells under UV irradiation at 1.5 J/cm2
Type: toxicity
Conditions: MCF10A cells versus MCF7 cells, read-out: Ratio EC50
Procedure, shortened: (§1)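 SI is the EC50 under irradiation in non-tumor MCF10A cells divided by the EC50 under irradiation in the tumor line. Both were MTT read-outs 72 h after 1.5 J/cm² at 365 nm.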

Row | Structure (SMILES) | selectivity ratio
13 | COc1ccc(-n2nnc3c4nc(-c5ccccc5OC)ccc4c(C)nc32)cc1 | > 1

Tested on: not listed separately
Experiment: Dark toxicity against human MCF10A cells preincubated for 5 mins followed by compound washout and measured after 72 hrs by MTT assay
Type: cell-based, MCF-10A
Conditions: not given
Procedure, shortened: (§2)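 Cells were plated and allowed to attach overnight. Compounds were diluted in DMSO (0.5% final), with each concentration in triplicate, and applied for 5 min. Cells were then washed in PBS and given fresh medium. Without irradiation, cells were held 72 h at up to 50 μM. MTT (5 mg/mL stock) was added for 4 h, crystals were dissolved in SDS/HCl overnight, and absorbance was read at 540 nm. CC50 is the concentration killing 50% of cells, taken as the mean of at least three experiments.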

Row | Structure (SMILES) | CC50 at 72 h [µM]
14 | COc1ccc(-c2nc3c(nc(C)c4ccc(C)nc43)o2)cc1 | > 50
15 | Cc1nc2c(nnn2-c2ccccc2)c2[nH]c(=O)ccc12 | > 50
16 | Cc1ccc2c(C)nc3oc(-c4ccccc4)nc3c2n1 | > 50
17 | COc1cc(-c2nc3c(nc(C)c4ccc(C)nc43)o2)cc(OC)c1OC | > 50
18 | COc1ccc(-n2nnc3c4nc(-c5ccccc5OC)ccc4c(C)nc32)cc1 | > 50
19 | COc1ccccc1-c1ccc2c(C)nc3c(nnn3-c3cc(OC)c(OC)c(OC)c3)c2n1 | > 50

Tested on: not listed separately
Experiment: Selectivity index, ratio of EC50 for human MCF10A cells under UV irradiation at 1.5 J/cm2 to EC50 for human HT-29 cells under UV irradiation at 1.5 J/cm2
Type: toxicity
Conditions: MCF10A cells versus HT-29 cells, read-out: Ratio EC50
Procedure, shortened: as §1

Row | Structure (SMILES) | selectivity ratio
20 | COc1ccc(-c2nc3c(nc(C)c4ccc(C)nc43)o2)cc1 | > 12
21 | Cc1ccc2c(C)nc3oc(-c4ccccc4)nc3c2n1 | > 8
22 | COc1ccc(-n2nnc3c4nc(-c5ccccc5OC)ccc4c(C)nc32)cc1 | > 1

Tested on: not listed separately
Experiment: Selectivity index, ratio of EC50 for human MCF10A cells under UV irradiation at 1.5 J/cm2 to EC50 for human A375 cells under UV irradiation at 1.5 J/cm2
Type: toxicity
Conditions: MCF10A cells versus A375 cells, read-out: Ratio EC50
Procedure, shortened: as §1

Row | Structure (SMILES) | selectivity ratio
23 | COc1ccc(-n2nnc3c4nc(-c5ccccc5OC)ccc4c(C)nc32)cc1 | 46

Tested on: not listed separately
Experiment: Dark toxicity against human MCF7 cells preincubated for 5 mins followed by compound washout and measured after 72 hrs by MTT assay
Type: cell-based
Conditions: not given
Procedure, shortened: as §2

Row | Structure (SMILES) | CC50 at 72 h [µM]
24 | COc1ccc(-c2nc3c(nc(C)c4ccc(C)nc43)o2)cc1 | > 50
25 | Cc1nc2c(nnn2-c2ccccc2)c2[nH]c(=O)ccc12 | > 50
26 | Cc1ccc2c(C)nc3oc(-c4ccccc4)nc3c2n1 | > 50
27 | COc1cc(-c2nc3c(nc(C)c4ccc(C)nc43)o2)cc(OC)c1OC | > 50
28 | COc1ccc(-n2nnc3c4nc(-c5ccccc5OC)ccc4c(C)nc32)cc1 | > 50
29 | COc1ccccc1-c1ccc2c(C)nc3c(nnn3-c3cc(OC)c(OC)c(OC)c3)c2n1 | > 50

Tested on: MCF-10A
Experiment: Phototoxicity against human MCF10A cells preincubated for 5 mins followed by compound washout and subsequent UV irradiation at 1.5 J/cm2 for 5 mins measured after 72 hrs by MTT assay
Type: cell-based
Conditions: light or radiation study
Procedure, shortened: (§3)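 Compounds were diluted in DMSO (0.5% final), applied in triplicate for 5 min, then washed out with PBS. After medium removal, cells were irradiated on ice for 5 min at 365 nm (1.5 J/cm²) and then kept 72 h at 37 °C. Viability was read by MTT at 540 nm and expressed relative to 0.5% DMSO controls given the same treatment. EC50 is the concentration killing 50%, as the mean ± SD of at least three experiments.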

Row | Structure (SMILES) | EC50 [µM]
30 | COc1ccc(-c2nc3c(nc(C)c4ccc(C)nc43)o2)cc1 | > 50
31 | Cc1nc2c(nnn2-c2ccccc2)c2[nH]c(=O)ccc12 | > 50
32 | Cc1ccc2c(C)nc3oc(-c4ccccc4)nc3c2n1 | > 50
33 | COc1cc(-c2nc3c(nc(C)c4ccc(C)nc43)o2)cc(OC)c1OC | > 50
34 | COc1ccc(-n2nnc3c4nc(-c5ccccc5OC)ccc4c(C)nc32)cc1 | > 50
35 | COc1ccccc1-c1ccc2c(C)nc3c(nnn3-c3cc(OC)c(OC)c(OC)c3)c2n1 | > 50

Tested on: HT-29
Experiment: Phototoxicity index, ratio of CC50 for human HT-29 cells to EC50 for human HT-29 cells under UV irradiation at 1.5 J/cm2
Conditions: not given

Row | Structure (SMILES) | Ratio CC50/EC50
36 | COc1ccc(-c2nc3c(nc(C)c4ccc(C)nc43)o2)cc1 | >12
37 | Cc1ccc2c(C)nc3oc(-c4ccccc4)nc3c2n1 | >8

Tested on: not listed separately
Experiment: Dark toxicity against human A375 cells preincubated for 5 mins followed by compound washout and measured after 72 hrs by MTT assay
Type: cell-based, A-375
Conditions: not given
Procedure, shortened: as §2

Row | Structure (SMILES) | CC50 at 72 h [µM]
38 | COc1ccc(-c2nc3c(nc(C)c4ccc(C)nc43)o2)cc1 | > 50
39 | Cc1nc2c(nnn2-c2ccccc2)c2[nH]c(=O)ccc12 | > 50
40 | Cc1ccc2c(C)nc3oc(-c4ccccc4)nc3c2n1 | > 50
41 | COc1cc(-c2nc3c(nc(C)c4ccc(C)nc43)o2)cc(OC)c1OC | > 50
42 | COc1ccc(-n2nnc3c4nc(-c5ccccc5OC)ccc4c(C)nc32)cc1 | > 50
43 | COc1ccccc1-c1ccc2c(C)nc3c(nnn3-c3cc(OC)c(OC)c(OC)c3)c2n1 | > 50

Tested on: MCF7
Experiment: Phototoxicity against human MCF7 cells preincubated for 5 mins followed by compound washout and subsequent UV irradiation at 1.5 J/cm2 for 5 mins measured after 72 hrs by MTT assay
Type: functional, cell-based
Conditions: MCF7, light or radiation study
Procedure, shortened: as §3

Row | Structure (SMILES) | EC50 [µM]
44 | COc1ccc(-c2nc3c(nc(C)c4ccc(C)nc43)o2)cc1 | > 50
45 | Cc1nc2c(nnn2-c2ccccc2)c2[nH]c(=O)ccc12 | > 50
46 | Cc1ccc2c(C)nc3oc(-c4ccccc4)nc3c2n1 | > 50
47 | COc1cc(-c2nc3c(nc(C)c4ccc(C)nc43)o2)cc(OC)c1OC | > 50
48 | COc1ccc(-n2nnc3c4nc(-c5ccccc5OC)ccc4c(C)nc32)cc1 | > 50
49 | COc1ccccc1-c1ccc2c(C)nc3c(nnn3-c3cc(OC)c(OC)c(OC)c3)c2n1 | > 50

Tested on: A-375
Experiment: Phototoxicity against human A375 cells preincubated for 5 mins followed by compound washout and subsequent UV irradiation at 1.5 J/cm2 for 5 mins measured after 72 hrs by MTT assay
Type: functional, cell-based
Conditions: A-375, light or radiation study
Procedure, shortened: as §3

Row | Structure (SMILES) | EC50 [µM]
50 | COc1ccc(-c2nc3c(nc(C)c4ccc(C)nc43)o2)cc1 | > 50
51 | Cc1nc2c(nnn2-c2ccccc2)c2[nH]c(=O)ccc12 | > 50
52 | Cc1ccc2c(C)nc3oc(-c4ccccc4)nc3c2n1 | > 50
53 | COc1cc(-c2nc3c(nc(C)c4ccc(C)nc43)o2)cc(OC)c1OC | > 50
54 | COc1ccc(-n2nnc3c4nc(-c5ccccc5OC)ccc4c(C)nc32)cc1 | 1.09
55 | COc1ccccc1-c1ccc2c(C)nc3c(nnn3-c3cc(OC)c(OC)c(OC)c3)c2n1 | > 50

Tested on: HT-29
Experiment: Phototoxicity against human HT-29 cells preincubated for 5 mins followed by compound washout and subsequent UV irradiation at 1.5 J/cm2 for 5 mins measured after 72 hrs by MTT assay
Type: functional, cell-based
Conditions: HT-29, light or radiation study
Procedure, shortened: as §3

Row | Structure (SMILES) | EC50 [µM]
56 | COc1ccc(-c2nc3c(nc(C)c4ccc(C)nc43)o2)cc1 | 4.28
57 | Cc1nc2c(nnn2-c2ccccc2)c2[nH]c(=O)ccc12 | > 50
58 | Cc1ccc2c(C)nc3oc(-c4ccccc4)nc3c2n1 | 6.59
59 | COc1cc(-c2nc3c(nc(C)c4ccc(C)nc43)o2)cc(OC)c1OC | > 50
60 | COc1ccc(-n2nnc3c4nc(-c5ccccc5OC)ccc4c(C)nc32)cc1 | > 50
61 | COc1ccccc1-c1ccc2c(C)nc3c(nnn3-c3cc(OC)c(OC)c(OC)c3)c2n1 | > 50

Tested on: not listed separately
Experiment: Dark toxicity against human HT-29 cells preincubated for 5 mins followed by compound washout and measured after 72 hrs by MTT assay
Type: cell-based
Conditions: not given
Procedure, shortened: as §2

Row | Structure (SMILES) | CC50 at 72 h [µM]
62 | COc1ccc(-c2nc3c(nc(C)c4ccc(C)nc43)o2)cc1 | > 50
63 | Cc1nc2c(nnn2-c2ccccc2)c2[nH]c(=O)ccc12 | > 50
64 | Cc1ccc2c(C)nc3oc(-c4ccccc4)nc3c2n1 | > 50
65 | COc1cc(-c2nc3c(nc(C)c4ccc(C)nc43)o2)cc(OC)c1OC | > 50
66 | COc1ccc(-n2nnc3c4nc(-c5ccccc5OC)ccc4c(C)nc32)cc1 | > 50
67 | COc1ccccc1-c1ccc2c(C)nc3c(nnn3-c3cc(OC)c(OC)c(OC)c3)c2n1 | > 50

Tested on: A-375
Experiment: Phototoxicity index, ratio of CC50 for human A375 cells to EC50 for human A375 cells under UV irradiation at 1.5 J/cm2
Conditions: not given

Row | Structure (SMILES) | Ratio CC50/EC50
68 | COc1ccc(-n2nnc3c4nc(-c5ccccc5OC)ccc4c(C)nc32)cc1 | >46
